# Columns and labels:
# [1] = tested on: Human immunodeficiency virus 2; assay: Inhibition concentration required to inhibit ROD strain was determined by MT-4/MTT assay; type: functional, organism-based
# Outline: (§1)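 MT-4 cells infected with HIV-1 (strain IIIB) or HIV-2 (strain ROD), with viability read by MTT. The read-out is the 50% inhibitory concentration (IC50). CC50 was measured in MT-4 cells, and the selectivity index was calculated as CC50/IC50.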
# [2] = tested on: HeLa; assay: Minimum inhibitory concentration required to inhibit Coxsackie B4 virus; type: functional; details: Homo sapiens
# Outline: (§2)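 HeLa cell cultures infected with vesicular stomatitis virus, Coxsackie B4 virus or respiratory syncytial virus. The read-out is the minimum inhibitory concentration (MIC), with compounds tested up to 100 or 700 μM.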
# [3] = tested on: HeLa; assay: Minimum inhibitory concentration required to inhibit vesicular stomatitis virus; type: functional; details: Homo sapiens; outline: as §2
# [4] = tested on: HeLa; assay: Minimum inhibitory concentration required to inhibit respiratory syncytial virus; type: functional; details: Homo sapiens; outline: as §2
# [5] = tested on: Human immunodeficiency virus 1; assay: Inhibition concentration required to inhibit HIV-IIIB was determined by MT-4/MTT assay; type: functional, organism-based; outline: as §1
# [6] = tested on: Human immunodeficiency virus 1; assay: Inhibition concentration required to inhibit HIV-1 was determined by MT-4/MTT assay; type: functional, organism-based; outline: as §1
# [7] = tested on: Human immunodeficiency virus 2; assay: Inhibition concentration required to inhibit HIV-2 was determined by MT-4/MTT assay; type: functional, organism-based; outline: as §1
# [8] = Minimum cytotoxic concentration was determined; details: human
# Outline: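 Human embryonic lung (HEL) cell cultures, run alongside the CMV (AD-169, Davis) and VZV (OKA, 07/1) antiviral tests. Minimum cytotoxic concentration is the lowest compound level that causes cytotoxicity.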
# [9] = tested on: MT4; assay: Ratio of cytotoxicity to antiviral activity was determined; type: functional, Homo sapiens; outline: as §1
# [10] = tested on: Cytomegalovirus; assay: Activity against CMV (AD-169 strain) was determined; type: functional, organism-based; details: Human betaherpesvirus 5
# Outline: (§3)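 Human embryonic lung (HEL) cell cultures infected with human cytomegalovirus, AD-169 or Davis strain. The read-out is the 50% effective concentration (EC50). Cytotoxicity was measured in the same cells as the 50% cytotoxic concentration (CC50).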
# [11] = tested on: Cytomegalovirus; assay: Activity against CMV (Davis strain) was determined; type: functional, organism-based; details: Human betaherpesvirus 5; outline: as §3
# [12] = target: T1, Adenosylhomocysteinase (Homo sapiens, UniProt P23526); assay: Inhibition of recombinant Placental Adenosylhomocysteinase
# Target sequence in this assay (P23526 whole entry): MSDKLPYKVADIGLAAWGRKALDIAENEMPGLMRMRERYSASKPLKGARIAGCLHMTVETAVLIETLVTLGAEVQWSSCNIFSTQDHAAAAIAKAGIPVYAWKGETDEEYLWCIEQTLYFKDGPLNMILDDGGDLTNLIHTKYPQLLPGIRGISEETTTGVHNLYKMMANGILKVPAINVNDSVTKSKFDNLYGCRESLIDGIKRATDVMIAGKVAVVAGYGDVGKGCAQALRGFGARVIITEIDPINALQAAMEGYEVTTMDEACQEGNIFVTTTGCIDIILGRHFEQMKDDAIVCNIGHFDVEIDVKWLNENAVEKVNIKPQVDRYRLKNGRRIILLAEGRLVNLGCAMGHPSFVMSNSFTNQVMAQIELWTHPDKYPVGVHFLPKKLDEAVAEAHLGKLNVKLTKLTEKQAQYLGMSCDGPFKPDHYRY
# [13] = target: T1, Adenosylhomocysteinase
# Target sequence in this assay (P23526 2-432 limits assumed): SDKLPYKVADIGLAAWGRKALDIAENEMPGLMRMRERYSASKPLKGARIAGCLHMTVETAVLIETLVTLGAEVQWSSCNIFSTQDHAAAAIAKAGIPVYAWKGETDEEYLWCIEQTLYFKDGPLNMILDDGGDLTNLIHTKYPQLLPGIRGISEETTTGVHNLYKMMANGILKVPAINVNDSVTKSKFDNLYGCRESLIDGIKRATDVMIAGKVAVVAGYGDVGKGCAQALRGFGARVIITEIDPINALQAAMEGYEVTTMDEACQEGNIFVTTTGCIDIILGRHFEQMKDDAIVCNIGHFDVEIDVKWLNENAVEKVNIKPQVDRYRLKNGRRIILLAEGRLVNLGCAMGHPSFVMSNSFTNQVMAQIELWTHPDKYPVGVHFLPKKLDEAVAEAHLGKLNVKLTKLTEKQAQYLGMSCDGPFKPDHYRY
# [14] = target: T1, Adenosylhomocysteinase; assay: Inhibition of recombinant human placental AdoHcy hydrolase
# Outline: (§4)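 Recombinant enzyme (2.5 μg) preincubated with inhibitor at 0–200 μM for 0–20 min at 37 °C in 50 mM potassium phosphate, pH 7.2, 1 mM EDTA. Residual synthetic-direction activity was measured with 1 mM Ado and 1 mM Hcy for 1 min at 37 °C, stopped with HClO4, and AdoHcy quantified by reversed-phase HPLC at 258 nm. Ki and kinact came from fitting kobs = kinact[I]/(Ki+[I]).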
# Target sequence in this assay (P23526 whole entry): as the sequence (P23526 whole entry) above
# [15] = target: T1, Adenosylhomocysteinase; assay: Rate at which the compound inactivates human placental AdoHcy hydrolase enzyme was determined; type: functional; outline: as §4
# Target sequence in this assay (P23526 2-432 limits assumed): as the sequence (P23526 2-432 limits assumed) above
SMILES,IC50 [1] [nM],MIC [2] [µM],MIC [3] [µM],MIC [4] [µM],IC50 [5] [nM],IC50 [6] [nM],IC50 [7] [nM],MCC [8] [µM],CC50/IC50 [9],EC50 [10] [µM],EC50 [11] [µM],Ki [12] [nM],K inact [13] [min⁻¹],Ki [14] [µM],K inact [15] [min⁻¹]
O=c1ccn(C2O[C@H](/C=C/C#CI)[C@@H](O)[C@H]2O)c(=O)[nH]1 (some centres not stated),1800,> 100,> 100,> 100,1800,1800,1800,≥ 50,3,,,,,,
C#C/C=C/[C@H]1OC(n2ccc(=O)[nH]c2=O)[C@H](O)[C@@H]1O (some centres not stated),,> 700,> 700,> 700,,,,≥ 350,,,,,,,
C#C/C=C\[C@H]1OC(n2cnc3c(N)ncnc32)[C@H](O)[C@@H]1O (some centres not stated),,> 700,> 700,> 700,,,,≥ 350,,,,,,,
C#C/C=C/[C@H]1OC(n2cnc3c(N)ncnc32)[C@H](O)[C@@H]1O (some centres not stated),,> 100,> 100,> 100,,,,≥ 350,,50,30,550,2.57,,
C#C/C=C\[C@H]1OC(n2ccc(=O)[nH]c2=O)[C@H](O)[C@@H]1O (some centres not stated),,> 100,> 100,> 100,,,,≥ 350,7,,,,,,
CCOC(=O)/C=C\C#C[C@H]1OC(n2cnc3c(N)ncnc32)[C@H](O)[C@@H]1O (some centres not stated),,,,,,,,≥ 11,,,,,,,
Nc1ncnc2c1ncn2C1O[C@H](/C=C/C#CI)[C@@H](O)[C@H]1O (some centres not stated),1100,> 100,> 100,> 100,1100,1100,1100,≥ 50,7,,,,,118,1.49
